In the library only some 2.1% were active in any assay of this set; here they are far more common.
APJ ag – agonists of human apelin receptor APJ, primary screen, CHO-K1 cells, PathHunter beta-arrestin, luminescence | P35414 | 0% DMSO wells, 100% apelin | activation, % at 20 µM | actives 0.11% (n = 330,000);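 active = activation more than six SD over the plate average, tested at 20 µM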;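 note: 0% = DMSO alone and 100% = apelin-13 at 10 nM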
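Test system: CHO-K1 APJ beta-arrestin complementation cell line | Compound: Single test compound dose, 20 µM final, 1% DMSO | Incubation: Compound 90 min 25 °C, reagent 1 h | Measured by: beta-gal luminescence | Read-out basis: APJ–arrestin association signal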
APJ antag – antagonists of human apelin receptor APJ, primary screen, CHO-K1 cells, beta-arrestin complementation, luminescence; actives 0.32% (n = 330,000); inhibition, % at 20 µM; P35414;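 active = inhibition above about 40% at 20 µM, limit read from the data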;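 note: cells challenged with 10 nM apelin-13 agonist together with compound; plate controls were apelin-13 plus DMSO wells for no effect and DMSO wells lacking apelin-13 for full effect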
EBI2 antag – EBI2 receptor antagonists, beta-arrestin recruitment, primary screen, cell-based, luminescence, 7a,25-OHC stimulation, uHTS; AID 651636, 2012; actives 0.81% (n = 360,000); G-protein coupled receptor 183 (Homo sapiens), P32249; 7a,25-OHC stimulated; inhibition, % at 5 µM; in the data active = inhibition above about 38%;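 note: enzyme fragment complementation signal reports receptor beta-arrestin coupling in cells; 0% = agonist plus DMSO wells and 100% = wells without agonist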
CCR6 antag – CCR6 receptor antagonists, primary screen, cell-based, CHO-K1, luminescence, beta-arrestin, uHTS; actives 0.49% (n = 340,000); inhibition, % at 20 µM; CHO-K1 CCR6 PathHunter beta-arrestin, CCL20-stimulated;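 active = compounds whose inhibition of the agonist-driven luminescence signal at 20 µM reaches about 50%, limit read from the data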;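 note: cells stimulated with CCL20 at 14 nM final; plate controls were DMSO with CCL20 for no effect and DMSO without agonist for full effect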
m5-HT2A agonist – mouse Htr2a agonists via beta-arrestin recruitment, primary screen, cell-based, luminescence; 5-hydroxytryptamine receptor 2A (Mus musculus), P35363; CHO-K1 mHTR2A beta-arrestin complementation; percent of 30 µM serotonin response; activation, % at 7.6 µM; actives 0.66% (n = 360,000); AID 624169, 2012;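 active = activation above a run cutoff, the mean activation of all tested compounds plus 3 SD, cut at about 14% in these data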;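 note: 0% = plate median of compound wells and 100% = 30 µM serotonin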
Target sequence (P35363 whole entry, looked up): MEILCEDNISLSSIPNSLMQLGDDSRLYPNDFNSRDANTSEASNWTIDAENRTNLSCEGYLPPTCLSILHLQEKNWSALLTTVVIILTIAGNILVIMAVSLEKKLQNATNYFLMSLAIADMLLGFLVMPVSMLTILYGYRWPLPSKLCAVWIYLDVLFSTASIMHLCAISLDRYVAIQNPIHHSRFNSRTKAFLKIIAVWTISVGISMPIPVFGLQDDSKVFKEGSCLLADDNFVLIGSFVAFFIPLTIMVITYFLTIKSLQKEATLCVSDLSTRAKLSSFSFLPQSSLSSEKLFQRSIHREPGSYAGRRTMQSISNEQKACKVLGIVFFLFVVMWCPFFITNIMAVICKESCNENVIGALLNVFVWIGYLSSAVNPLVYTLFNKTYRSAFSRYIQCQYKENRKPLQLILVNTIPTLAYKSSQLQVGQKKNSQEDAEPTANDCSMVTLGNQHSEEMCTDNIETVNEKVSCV
CXCR6 block – CXCR6 receptor inhibitors, primary screen, cell-based, beta-arrestin, luminescence, CHO-K1 PathHunter, 1536-well | actives 0.36% (n = 360,000) | inhibition, % at 20 µM; in the data active = inhibition above about 34%, passing the limit was not always enough;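 note: antagonist mode with CXCL16 agonist at 10 nM final; 0% = 10 nM CXCL16 with DMSO and 100% = unstimulated wells without agonist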
EBI2 conf – EBI2 antagonist hit retest, beta-arrestin, confirmation, cell-based, single concentration, luminescence, 7a,25-OHC stimulation. inhibition, % at 5 µM. actives 29% (n = 2,400). shares compounds with EBI2 antag. AID 651997, 2013. 7a,25-OHC antagonism;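 active = inhibition of at least 50%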
EBI2 agonist – EBI2 agonist activity of antagonist hits, confirmation, counter-screen for EBI2 antagonist project, cell-based, single concentration, agonist mode, luminescence | EBI2-expressing cells, 60 min; 0% vehicle, 100% 7α,25-dihydroxycholesterol control | activation, % at 5 µM | shares compounds with EBI2 antag | 2,400 tested, under 10 active;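 active = activation of at least 50%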
bGal cs – E. coli beta-galactosidase enzyme inhibition, confirmation, counter-screen for EBI2 antagonist project, biochemical, luminescence, single concentration; shares compounds with EBI2 antag; purified beta-galactosidase, luminescent Galacton Star, 15 min; inhibition, % at 5 µM; actives 1% (n = 2,400); AID 652176, 2013;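 active = replicate-average signal at least 3 plate SD below neutral wells, shown as high inhibition, flagging enzyme-inhibiting false positives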;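 note: 0% = DMSO wells with enzyme and 100% = wells lacking enzyme; higher means stronger loss of beta-gal luminescence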
An asterisk follows results filed as active.

Screening CCOC(=O)CNC(=O)c1cnc(Nc2ccccc2OC)c2ccccc12 returned APJ ag -2, APJ antag 1, EBI2 antag -11, CCR6 antag 6, m5-HT2A agonist 0 and CXCR6 block -4.
For COc1ccc(OCc2nc3c4c(ncn3n2)-c2ccccc2CC42CCCC2)cc1 the results were APJ ag -2, APJ antag -21, EBI2 antag 55*, CCR6 antag 18, m5-HT2A agonist 6, CXCR6 block -2, EBI2 conf 19, EBI2 agonist 3 and bGal cs 6.
Screening O=C(CNC(=O)c1ccc(Br)cc1)N=Nc1c(O)[nH]c2ccc([N+](=O)[O-])cc12 returned APJ ag -4, APJ antag 24, EBI2 antag 4, CCR6 antag 38, m5-HT2A agonist 6 and CXCR6 block 18.
CSc1ccc(/C=N/NC(=O)CN2CCN(Cc3ccccc3)CC2)cc1 was read as APJ ag -1, APJ antag -9, EBI2 antag 50*, CCR6 antag 13, m5-HT2A agonist -1, CXCR6 block -6, EBI2 conf 42, EBI2 agonist 0 and bGal cs -11.
Screening Cc1ccc(S(=O)(=O)c2c(N)n(/N=C/c3ccco3)c3nc4ccccc4nc23)cc1 returned APJ ag 4, APJ antag 3, EBI2 antag 41*, CCR6 antag 19, m5-HT2A agonist 0, CXCR6 block -7, EBI2 conf 55*, EBI2 agonist 2 and bGal cs 2.
Screening O=C(CN1CCC(n2nnc3cc(C(F)(F)F)ccc32)CC1)NCc1cccs1 returned APJ ag 1, APJ antag -1, EBI2 antag 58*, CCR6 antag 8, m5-HT2A agonist -6, CXCR6 block 0, EBI2 conf 37, EBI2 agonist 1 and bGal cs 8.
COc1ccc(CCN2C(=O)C(Oc3ccccc3)C2c2ccc3c(c2)OCO3)cc1 (centres undefined) was read as APJ ag 2, APJ antag 3, EBI2 antag 42*, CCR6 antag 4, m5-HT2A agonist 0, CXCR6 block -6, EBI2 conf 37, EBI2 agonist 2 and bGal cs -3.
O=C(c1ccc(F)cc1)N1CCN(Cc2ccccc2)CC1 was read as APJ ag -1, APJ antag -1, EBI2 antag 9, CCR6 antag -1, m5-HT2A agonist -7 and CXCR6 block -4.
For COC(=O)/C=C1/SC(=Nc2ccc(C)cc2C)NC1=O the results were APJ ag -2, APJ antag 20, EBI2 antag 72*, CCR6 antag 9, m5-HT2A agonist 2, CXCR6 block 3, EBI2 conf 72*, EBI2 agonist 0 and bGal cs 3.
